This is an account of results in ChEMBL document CHEMBL1212857, “Syntheses and pharmacological characterization of novel thiazole derivatives as potential mGluR5 PET ligands” (Bioorg Med Chem, 2010).

SMILES strings stand for the structures.

Data set [1] has as its target Metabotropic glutamate receptor 5 (Rattus norvegicus, UniProt P31424). In words: Displacement of [3H]M-MPEP from mGluR5 in Sprague-Dawley rat brain membranes (cerebellum removed) after 45 mins by liquid scintillation counting. For orientation: In a radioligand displacement assay an active substance lowers the binding of a labelled ligand.
Data set [2] in a line: Lipophilicity, log D of the compound at pH 7.4 by shake flask method. The class given is physicochemical. As to conditions: buffer; call rule not given here. The method, boiled down:
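Shake-flask log D (n = 5): [18F] tracer (80 kBq) added to 0.5 mL 1-octanol and 0.5 mL phosphate buffer pH 7.4, each pre-saturated with the other. Mixed 15 min, centrifuged at 5000g for 5 min, and radioactivity in each phase gamma-counted.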

Another data set has as its system Striatum. Nature of the data set: Drug uptake in Sprague-Dawley rat striatum at 0.5 to 5 nM after 45 mins by autoradiography. The class given is ADME, tissue-based. As to conditions: 0.75 h, 0.005 µM. The method, boiled down:
(§1)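 Frozen rat brain slices thawed 30 min at rt, preincubated 10 min at 4 °C in HEPES–BSA buffer pH 7.4, then covered with 0.5 or 5 nM [18F] tracer for 45 min at rt in a humid chamber. Blocking was by co-incubation with excess unlabeled ABP688. Washes were 3×3 min in HEPES buffer and 2×5 s in water at 4 °C, followed by 40 min drying and 7 min phosphor-plate exposure.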

Another data set deals with Cortex. Nature of the data set: Drug uptake in Sprague-Dawley rat cortex at 0.5 to 5 nM after 45 mins by autoradiography. The class given is ADME, tissue-based. As to conditions: 0.75 h, 0.005 µM. A digest of the protocol: as §1
Data set [3] concerns Plasma. Nature of the data set: Metabolic stability in rat plasma after 120 mins by UPLC analysis. In kind it is ADME, cell-free. As to conditions: 2 h. The method, boiled down:
(§2)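 [18F] tracer in ethanol added to human or rat plasma and incubated at 37 °C for 120 min. Aliquots taken at 0, 30, 60, 90 and 120 min into ice-cold acetonitrile, centrifuged (5000g, 4 °C, 10 min), and supernatant analysed by radio-UPLC.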

For data set [4], the system named is Plasma. In words: Metabolic stability in human plasma after 120 mins by UPLC analysis. The class given is ADME, cell-free. As to conditions: 2 h. A digest of the protocol:
as §2

Data set [5] is described as follows: Metabolic stability in rat liver microsomes assessed as compound remaining after 60 mins by UPLC analysis. In kind it is ADME, Microsome. As to conditions: read-out: Stability. A digest of the protocol:
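Pooled rat liver microsomes (0.52 mg/mL protein). Tracer (20–50 nM) preincubated 5 min with 10 mM NADPH in 0.1 M phosphate pH 7.4 at 37 °C before microsomes were added; testosterone served as positive control and boiled microsomes as negative control. Reactions quenched with ice-cold acetonitrile at 0, 15, 30 and 60 min, centrifuged, and supernatant run by UPLC.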

For a further data set, the system named is Brain. In words: Drug uptake in Sprague-Dawley rat brain slices at 0.5 to 5 nM after 45 mins by autoradiography in presence of 500 nM of ABP688. In kind it is ADME, tissue-based. As to conditions: 0.75 h, 0.005 µM. The method, boiled down: as §1
For another data set, the system named is Hippocampus. In words: Drug uptake in Sprague-Dawley rat hippocampus at 0.5 to 5 nM after 45 mins by autoradiography. In kind it is ADME, tissue-based. As to conditions: 0.75 h, 0.005 µM. A digest of the protocol:
as §1

Metabotropic glutamate receptor 5, sequence (P31424 whole entry): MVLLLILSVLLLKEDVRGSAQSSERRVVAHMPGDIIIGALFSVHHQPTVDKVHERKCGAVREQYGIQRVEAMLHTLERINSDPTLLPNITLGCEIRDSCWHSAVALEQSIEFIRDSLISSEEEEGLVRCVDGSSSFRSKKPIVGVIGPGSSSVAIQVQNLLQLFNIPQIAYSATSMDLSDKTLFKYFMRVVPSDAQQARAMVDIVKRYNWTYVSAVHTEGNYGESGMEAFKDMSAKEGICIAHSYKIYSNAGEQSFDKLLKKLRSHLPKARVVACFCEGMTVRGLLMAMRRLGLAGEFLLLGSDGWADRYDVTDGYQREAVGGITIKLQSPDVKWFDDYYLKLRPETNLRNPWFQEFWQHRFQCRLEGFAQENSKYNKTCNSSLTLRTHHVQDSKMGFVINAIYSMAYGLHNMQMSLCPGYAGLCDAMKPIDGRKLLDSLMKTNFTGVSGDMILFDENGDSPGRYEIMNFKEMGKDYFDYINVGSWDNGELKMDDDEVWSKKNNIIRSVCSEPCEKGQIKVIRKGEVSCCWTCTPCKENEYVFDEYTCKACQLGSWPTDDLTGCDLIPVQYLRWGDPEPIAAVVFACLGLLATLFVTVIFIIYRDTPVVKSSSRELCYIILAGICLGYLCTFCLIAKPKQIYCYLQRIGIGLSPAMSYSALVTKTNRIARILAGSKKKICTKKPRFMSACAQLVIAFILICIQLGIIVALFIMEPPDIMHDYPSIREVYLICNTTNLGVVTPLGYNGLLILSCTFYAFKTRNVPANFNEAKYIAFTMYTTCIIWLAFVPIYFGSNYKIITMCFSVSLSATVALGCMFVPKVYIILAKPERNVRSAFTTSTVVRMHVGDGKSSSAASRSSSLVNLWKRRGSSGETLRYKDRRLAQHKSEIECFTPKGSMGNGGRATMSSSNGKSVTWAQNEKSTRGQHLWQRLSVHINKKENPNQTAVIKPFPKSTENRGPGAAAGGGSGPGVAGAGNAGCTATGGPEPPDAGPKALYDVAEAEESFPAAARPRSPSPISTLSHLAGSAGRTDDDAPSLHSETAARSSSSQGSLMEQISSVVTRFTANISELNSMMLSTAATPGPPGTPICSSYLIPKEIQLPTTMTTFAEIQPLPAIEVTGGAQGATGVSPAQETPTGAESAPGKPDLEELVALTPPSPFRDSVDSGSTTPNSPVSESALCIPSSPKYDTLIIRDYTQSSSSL

The Ki is a dissociation constant, usually derived from enzyme kinetics or from competition with a known ligand. Higher therefore signals a looser hold on the target. The compound `CO/N=C1/C=C(C#Cc2csc(CF)n2)CCC1` gave a Ki in [1] of 5.5 nM.
The compound `CO/N=C1/C=C(C#Cc2nccs2)CCC1` showed a Ki in data set [1] of 20.3 nM.
As a reminder, the logD is lipophilicity at a set pH, counting ionised and neutral species. A lower logD goes with a more hydrophilic compound. Turning to `CO/N=C1/C=C(C#Cc2csc(C[18F])n2)CCC1`, the logD in data set [2] was found to be 1.6. For the same compound, the Drug uptake result with Striatum is listed as “Active”; in the data set with Cortex it was “Active”; in the data set with Brain, “Not Active”; in the data set on Hippocampus it was “Active”. The Stability result in the data set with Plasma [3] and with Plasma [4] was “Stable” in each case. In addition, in data set [5], the remaining at 1 h was found to be 93%.
`Cc1nc(C#CC2=C/C(=N/OCCOCCF)CCC2)cs1`: the affinity in data set [1] corresponds to a Ki of 21.9 nM.
Same read-out and setting: with `FCCOCCO/N=C1/C=C(C#Cc2cscn2)CCC1` the figure was 36 nM.
